According to ChEMBL document CHEMBL1177667, “Novel anti-viability ceramide analogs: design, synthesis, and structure-activity relationship studies of substituted (S)-2-(benzylideneamino)-3-hydroxy-N-tetradecylpropanamides” (Bioorg Med Chem, 2010):

Test system: HEK293
Assay: Cytotoxicity against HEK293 cells assessed as reduction in cell viability
Type: cell-based
Details: Homo sapiens
Procedure, shortened: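 MTT viability assay on non-tumorigenic human kidney cells, run by the same protocol as the breast cancer line. Cells were seeded at […] per well in phenol-free DMEM with 5% FBS and left to adhere overnight. Compounds were given at 0.1–100 µM for 24 h, then MTT (5 mg/mL) for 4 h. Cells were lysed in 20% SDS/50% DMF and read at 550 nm (reference 630 nm). Mean ±SE of four independent experiments.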

| SMILES | IC50 [µM] |
| --- | --- |
| CCCCCCCCCCCCCCNC(=O)[C@H](CO)/N=C/c1ccccc1Cl | 94.9 |
| CCCCCCCCCCCCCCNC(=O)[C@H](CO)/N=C/c1ccccc1OC | 79.2 |
| CCCCCCCCCCCCCCNC(=O)[C@H](CO)/N=C/c1cccc(O)c1 | 77.5 |
| CCCCCCCCCCCCCCNC(=O)[C@H](CO)/N=C/c1cccc(OC)c1 | 77.3 |
| CCCCCCCCCCCCCCNC(=O)[C@H](CO)/N=C/c1ccc(O)cc1 | 71.7 |
| CCCCCCCCCCCCCCNC(=O)[C@H](CO)/N=C/c1ccc(Cl)cc1 | 77.7 |
| CCCCCCCCCCCCCCNC(=O)[C@H](CO)/N=C/c1ccccc1C | 81.1 |
| CCCCCCCCCCCCCCNC(=O)[C@H](CO)/N=C/c1ccc(OC)cc1 | 81.7 |
| CCCCCCCCCCCCCCNC(=O)[C@H](CO)/N=C/c1ccccc1[N+](=O)[O-] | 82.6 |
| CCCCCCCCCCCCCCNC(=O)[C@H](CO)/N=C/c1cccc(Cl)c1 | 77 |
| CCCCCCCCCCCCCCNC(=O)[C@H](CO)/N=C/c1ccccc1O | 80.8 |
| CCCCCCCCCCCCCCNC(=O)[C@H](CO)/N=C/c1ccc([N+](=O)[O-])cc1 | 49.5 |
| CCCCCCCCCCCCCCNC(=O)[C@H](CO)/N=C/c1ccc(C)cc1 | 47.3 |
| CCCCCCCCCCCCCCNC(=O)[C@H](CO)/N=C/c1cccc(C)c1 | 51.1 |
| CCCCCCCCCCCCCCNC(=O)[C@H](CO)/N=C/c1cccc([N+](=O)[O-])c1 | 82.7 |

Test system: not listed separately
Assay: Cytotoxicity against human MCF-7TN-R cells assessed as reduction in cell viability after 24 hrs by MTT assay
Type: functional, cell-based
Details: not given

| SMILES | IC50 [µM] |
| --- | --- |
| CCCCCCCCCCCCCCNC(=O)[C@H](CO)NCc1ccccc1[N+](=O)[O-] | 29.4 |
| CCCCCCCCCCCCC/C=C/[C@@H](O)[C@H](CO)NC(=O)CCCCCCC | 8.59 |
| CCCCCCCCCCCCCCNC(=O)[C@H](CO)NCc1ccccc1Cl | 43.7 |
| CCCCCCCCCCCCCCNC(=O)[C@H](CO)/N=C/c1ccccc1 | 7.67 |
| CCCCCCCCCCCCCCNC(=O)[C@H](CO)/N=C/c1ccccc1Cl | 10.3 |
| CCCCCCCCCCCCCCNC(=O)[C@H](CO)/N=C/c1ccccc1OC | 12.5 |
| CCCCCCCCCCCCCCNC(=O)[C@H](CO)/N=C/c1cccc(O)c1 | 32.6 |
| CCCCCCCCCCCCCCNC(=O)[C@H](CO)/N=C/c1cccc(OC)c1 | 31.2 |
| CCCCCCCCCCCCCCNC(=O)[C@H](CO)/N=C/c1ccc(O)cc1 | 19.3 |
| CCCCCCCCCCCCCCNC(=O)[C@H](CO)/N=C/c1ccc(Cl)cc1 | 27.5 |
| CCCCCCCCCCCCCCNC(=O)[C@H](CO)/N=C/c1ccccc1C | 87.7 |
| CCCCCCCCCCCCCCNC(=O)[C@H](CO)NCc1ccccc1O | 75.3 |
| CCCCCCCCCCCCCCNC(=O)[C@H](CO)/N=C/c1ccc(OC)cc1 | 28.1 |
| CCCCCCCCCCCCCCNC(=O)[C@H](CO)/N=C/c1ccccc1[N+](=O)[O-] | 21.7 |
| CCCCCCCCCCCCCCNC(=O)[C@H](CO)/N=C/c1cccc(Cl)c1 | 24.1 |
| CCCCCCCCCCCCCCNC(=O)[C@H](CO)/N=C/c1ccccc1O | 19 |
| CCCCCCCCCCCCCCNC(=O)[C@H](CO)NCc1ccccc1OC | 100 |
| CCCCCCCCCCCCCCNC(=O)[C@H](CO)/N=C/c1ccc([N+](=O)[O-])cc1 | 216 |
| CCCCCCCCCCCCCCNC(=O)[C@H](CO)/N=C/c1ccc(C)cc1 | 102 |
| CCCCCCCCCCCCCCNC(=O)[C@H](CO)/N=C/c1cccc(C)c1 | 82.9 |
| CCCCCCCCCCCCCCNC(=O)[C@H](CO)/N=C/c1cccc([N+](=O)[O-])c1 | 104 |
